We go through 20 molecules from ChEMBL document CHEMBL1126043, “Novel thiazolidine-2,4-diones as potent euglycemic agents” (1992).

The subject of assay [1] is Mus musculus. Kind of assay: In vivo euglycemic activity of the compound (administered by oral gavage) in C57/6J-ob/ob mice is measured by normalization of blood glucose levels at a dose of 25(mg/kg). The format is functional. Summed up:
(§1)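 Mice bled from retro-orbital sinus into tubes with 2% sodium heparin for baseline glucose, then dosed by oral gavage once daily for 4 days in 0.25% (w/v) methylcellulose in water, no pH adjustment (0.1 mL per 20 g). Bled 24 h after fourth dose. Samples centrifuged 2 min at 10000g. Plasma glucose measured by hexokinase UV method. Results scaled to vehicle (0%) and ciglitazone 50 mg/kg (100%).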

In assay [2] the test system is Mus musculus. The assay can be described thus: In vivo euglycemic activity (administered by oral gavage) in C57/6J-ob/ob mice by normalization of blood glucose levels at a dose of 10 mg/kg. Type of assay: functional. Put shortly:
as §1

Assay [3] has as its system Mus musculus. The assay can be described thus: In vivo euglycemic activity of the compound (administered by oral gavage) in C57/6J-ob/ob mice is measured by normalization of blood glucose levels at a dose of 0.1(mg/kg). The format is functional. Put shortly:
as §1

Assay [4] has as its system Mus musculus. Kind of assay: In vivo euglycemic activity of the compound (administered by oral gavage) in C57/6J-ob/ob mice is measured by normalization of blood glucose levels at a dose of 0.25(mg/kg). The format is functional. Put shortly:
as §1

In assay [5] the test system is Mus musculus. The assay can be described thus: In vivo euglycemic activity (administered by oral gavage) in C57/6J-ob/ob mice by normalization of blood glucose levels at a dose of 0.5 mg/kg. Type of assay: functional. Put shortly:
as §1

In assay [6] the test system is Mus musculus. The assay can be described thus: In vivo euglycemic activity (administered by oral gavage) in C57/6J-ob/ob mice by normalization of blood glucose levels at a dose of 1 mg/kg. Type of assay: functional. Put shortly:
as §1

Assay [7] has as its system Mus musculus. Kind of assay: In vivo euglycemic activity of the compound (administered by oral gavage) in C57/6J-ob/ob mice is measured by normalization of blood glucose levels at a dose of 5(mg/kg).
For assay [8], the system named is Mus musculus. The assay can be described thus: In vivo euglycemic activity (administered by oral gavage) in C57/6J-ob/ob mice measured by normalization of blood glucose levels at a dose of 5 mg/kg. Type of assay: functional.
Assay [9] has as its system Mus musculus. Kind of assay: In vivo euglycemic activity of the compound (administered by oral gavage) in C57/6J-ob/ob mice is measured by normalization of blood glucose levels at a dose of 0.05(mg/kg). The format is functional. Put shortly:
as §1

The test system of assay [10] is Mus musculus. Kind of assay: In vivo euglycemic activity of the compound (administered by oral gavage) in C57/6J-ob/ob mice is measured by normalization of blood glucose levels at a dose of 10(mg/kg). Type of assay: functional. Summed up: as §1
The test system of assay [11] is Mus musculus. Kind of assay: In vivo euglycemic activity of the compound (administered by oral gavage) in C57/6J-ob/ob mice is measured by normalization of blood glucose levels at a dose of 1(mg/kg). Type of assay: functional. Put shortly: as §1
Assay [12] concerns Mus musculus. Kind of assay: In vivo euglycemic activity of the compound (administered by oral gavage) in C57/6J-ob/ob mice is measured by normalization of blood glucose levels at a dose of 50(mg/kg). Type of assay: functional.
Assay [13] has as its system Mus musculus. The assay can be described thus: In vivo euglycemic activity of the compound (administered by oral gavage) in C57/6J-ob/ob mice is measured by normalization of blood glucose levels at a dose of 2.5(mg/kg). The format is functional. Summed up: as §1

As for `O=C1NC(=O)C(Cc2ccc(C(=O)/C=C/c3ccc(-c4ccccc4)cc3)cc2)S1` (stereo unspecified), the Normalization with Mus musculus [1] was 65%; with Mus musculus [2], 56%.
`Cc1oc(-c2ccc(C(F)(F)F)cc2)nc1CCC(=O)c1ccc(CC2SC(=O)NC2=O)cc1` (stereo unspecified): the Normalization was 88% with Mus musculus [3], 81% in the assay on Mus musculus [4], 69% with Mus musculus [5] and 86% in the assay with Mus musculus [6].
As to `COc1ccccc1/C=C/C(=O)c1ccc(CC2SC(=O)NC2=O)cc1` (stereo unspecified), the Normalization is on record as 66% with Mus musculus [2] and 50% with Mus musculus [7].
For `O=C1NC(=O)C(Cc2ccc(CCCc3ccccc3)cc2)S1` (stereo unspecified), the Normalization in the assay on Mus musculus [1] was found to be 73%; in the assay with Mus musculus [8] it was 46%; with Mus musculus [2], 77%.
Consider `Cc1oc(-c2ccccc2)nc1CCC(O)c1ccc(CC2SC(=O)NC2=O)cc1` (stereo unspecified), for which the Normalization is recorded as 72% with Mus musculus [9], 93% with Mus musculus [3], 85% in the assay on Mus musculus [4] and 100% with Mus musculus [5].
The molecule `COCc1ccc(/C=C/C(=O)c2ccc(CC3SC(=O)NC3=O)cc2)cc1` (stereo unspecified) yielded a Normalization with Mus musculus [1] of 0%.
For `Cc1ccc(-c2nc(CCC(=O)c3ccc(CC4SC(=O)NC4=O)cc3)c(C)o2)o1` (stereo unspecified), the Normalization in the assay on Mus musculus [3] was 47%; with Mus musculus [4], 87%; in the assay on Mus musculus [5] it was 68%.
`O=C1NC(=O)C(Cc2ccc(C(=O)/C=C/c3ccc(OCc4ccccc4)cc3)cc2)S1` (stereo unspecified): the results for the Normalization with Mus musculus [1], in the assay on Mus musculus [8] and in the assay with Mus musculus [2] were 96%, 64% and 57%, respectively.
The corresponding values for `O=C1NC(=O)C(Cc2ccc(C(=O)/C=C/c3ccccc3)cc2)S1` (stereo unspecified) are 99%, 23% and 65%.
`O=C1NC(=O)C(Cc2ccc(C(=O)/C=C/c3ccccc3O)cc2)S1` (stereo unspecified) returned a Normalization in the assay on Mus musculus [1] of 0%.
On to `COc1c(C)cc(-c2nc(CCC(=O)c3ccc(CC4SC(=O)NC4=O)cc3)c(C)o2)cc1C` (stereo unspecified), for which the Normalization with Mus musculus [3] came out at 75%; in the assay with Mus musculus [5] it was 100%; in the assay with Mus musculus [6], 100%.
As for `O=C1NC(=O)C(Cc2ccc(C(=O)CCc3ccccc3)cc2)S1` (stereo unspecified), the Normalization in the assay on Mus musculus [1] is recorded as 93%; in the assay with Mus musculus [8] it was 53%; in the assay with Mus musculus [2], 81%.
In turn, `O=C1NC(=O)C(Cc2ccc(C(=O)COc3ccccc3)cc2)S1` (stereo unspecified) showed a Normalization in the assay with Mus musculus [10] of 7%.
As for `Cc1oc(-c2ccccc2)nc1C/C=C/c1ccc(CC2SC(=O)NC2=O)cc1` (stereo unspecified), the results for the Normalization with Mus musculus [3], in the assay with Mus musculus [4] and in the assay with Mus musculus [5] were 29%, 74% and 84%, respectively.
Turning to `Cc1oc(-c2ccccc2)nc1CCC(=O)c1ccc(/C=C2\SC(=O)NC2=O)cc1`, the Normalization in the assay with Mus musculus [3] was 43%; with Mus musculus [5], 81%; in the assay with Mus musculus [6], 84%.
On to `Cc1ccc(-c2nc(CCC(=O)c3ccc(CC4SC(=O)NC4=O)cc3)c(C)o2)cc1` (stereo unspecified), for which the Normalization in the assay with Mus musculus [4] is reported as 15%; in the assay on Mus musculus [5] it was 47%; with Mus musculus [11] it was 47%.
For `O=C1NC(=O)C(Cc2ccc3c(c2)CCC(Cc2ccccc2)O3)S1` (stereo unspecified), the Normalization is 91% with Mus musculus [1], 48% in the assay with Mus musculus [8] and 70% in the assay with Mus musculus [2].
The corresponding values for `O=C1NC(=O)C(Cc2ccc3c(c2)CCC(Cc2ccccc2)C3=O)S1` (stereo unspecified) are 47%, 39% and 54%.
As for `CC1(COc2ccc(CC3SC(=O)NC3=O)cc2)CCCCC1` (stereo unspecified) [CIGLITAZONE], in the assay on Mus musculus [12], the Normalization is 100%.
As to `Cc1oc(-c2ccccc2)nc1CCC(=O)c1ccc(CC2SC(=O)NC2=O)cc1` (stereo unspecified) [DARGLITAZONE], the Normalization in the assay on Mus musculus [8] came to 100%; with Mus musculus [2], 100%; in the assay with Mus musculus [13], 88%; in the assay on Mus musculus [3], 83%; in the assay with Mus musculus [4], 88%; in the assay on Mus musculus [5] it was 97%. The molecule further displayed a Normalization in the assay on Mus musculus [6] of 100%.
